The subject of data set [1] is Hepatitis B virus. Description: Antiviral activity against Hepatitis B virus infected in human HepG2(2.2.15) cells assessed as inhibition of viral surface antigen secretion after 6 days by ELISA. It is filed as functional, organism-based. To be noted: HepG2 2.2.15, 144 h. In short, it runs like this:
(§1)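 HepG 2.2.15 cells in DMEM with 10% FBS, 37 °C, 5% CO2. Treated for 6 days with refeeding every other day. Culture medium centrifuged at 6000 g to clear debris. HBeAg or HBsAg measured by quantitative ELISA on a microplate reader. IC50 = concentration giving 50% inhibition of secretion. Mean of two independent experiments.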
(In general: In an ELISA, binding on a coated surface is turned into a signal by an enzyme label.)

The test system of data set [2] is Hepatitis B virus. Description: Antiviral activity against Hepatitis B virus infected in human HepG2(2.2.15) cells assessed as inhibition of viral e antigen secretion after 6 days by ELISA. The settings on record: HepG2 2.2.15, 144 h. It is filed as functional, organism-based. In short, it runs like this: as §1
Data set [3] can be described thus: Cytotoxicity against human HepG2(2.2.15) cells. The class given is cell-based. In short, it runs like this: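 HepG 2.2.15 cells in DMEM with 10% FBS, 37 °C, 5% CO2. CC50 = concentration killing 50% of cells. Mean of two independent experiments.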
Data set [4] is described as follows: Selectivity index, ratio of CC50 for human HepG2(2.2.15) cells to IC50 for Hepatitis B virus infected in human HepG2(2.2.15) cells assessed as inhibition of viral surface antigen secretion. It is filed as functional. In short, it runs like this:
(§2)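 Ratio of CC50 in HepG 2.2.15 cells to the IC50 for HBeAg or HBsAg secretion. Both values come from ELISA and cytotoxicity runs on the same cell line. Each input is the mean of two independent experiments.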

Data set [5] is described as follows: Selectivity index, ratio of CC50 for human HepG2(2.2.15) cells to IC50 for Hepatitis B virus infected in human HepG2(2.2.15) cells assessed as inhibition of viral e antigen secretion. It is filed as functional. In short, it runs like this:
as §2

In general, IC50 refers to the concentration needed to halve the response being measured. One may read the CC50 as the concentration that lowers cell viability or growth by half. Lower therefore signals harm at low concentration. With `CC(=O)OCCc1c(-c2ccccc2Cl)c2cc(Cl)ccc2[nH]c1=O`, the IC50 with Hepatitis B virus [1] was 74 µM; in the data set with Hepatitis B virus [2], greater than 27 µM. In data set [3], this compound yielded a CC50 of 27 µM. Further, the “Selectivity Index” value in data set [4] and in data set [5] was less than 1 in each case.

With `O=c1cc(-c2ccccc2Cl)c2cc(Cl)ccc2[nH]1`, the IC50 is 460 µM in the data set on Hepatitis B virus [1] and greater than 1000 µM with Hepatitis B virus [2].

Consider `Nc1ccn([C@@H]2CS[C@H](CO)O2)c(=O)n1` [LAMIVUDINE], for which the results for the IC50 with Hepatitis B virus [1] and in the data set on Hepatitis B virus [2] were 27000 µM and 30000 µM, respectively. The “Selectivity Index” value in data set [4] was determined as 1.1; in data set [5], 1.

As to `O=C(OCCc1c(-c2ccccc2Cl)c2cc(Cl)ccc2[nH]c1=O)c1cccs1`, the IC50 in the data set on Hepatitis B virus [1] and with Hepatitis B virus [2] was greater than 1700 µM throughout. Besides, the CC50 in data set [3] was greater than 1700 µM.

As for `O=CCc1c(-c2ccccc2Cl)c2cc(Cl)ccc2[nH]c1=O`, the IC50 in the data set with Hepatitis B virus [1] was 76 µM; with Hepatitis B virus [2] it was greater than 120 µM. Further, in data set [3], the cytotoxic concentration (CC50) was 120 µM. For the same compound, the “Selectivity Index” value was 1.6 in data set [4] and less than 1 in data set [5].

Take `O=C(OCCc1c(-c2ccccc2Cl)c2cc(Cl)ccc2[nH]c1=O)c1ccccc1`: the values for the IC50 in the data set with Hepatitis B virus [1] and in the data set on Hepatitis B virus [2] were 32 µM and greater than 43 µM, respectively. The compound also had a cytotoxic concentration (CC50) in data set [3] of 43 µM. In addition, the “Selectivity Index” value in data set [4] is 1.42; in data set [5] it was less than 1.

Regarding `CCCCC(=O)OCCc1c(-c2ccccc2Cl)c2cc(Cl)ccc2[nH]c1=O`, the IC50 is 82 µM with Hepatitis B virus [1] and greater than 200 µM in the data set on Hepatitis B virus [2]. The compound further displayed a CC50 in data set [3] of 200 µM. Further, the “Selectivity Index” value is listed as 2.4 in data set [4] and less than 1 in data set [5].

In the case of `CCCCCCCC(=O)OCCc1c(-c2ccccc2Cl)c2cc(Cl)ccc2[nH]c1=O`, the IC50 is 40 µM with Hepatitis B virus [1] and greater than 78 µM with Hepatitis B virus [2]. In data set [3], this compound showed a CC50 of 78 µM. The “Selectivity Index” value is listed as 1.9 in data set [4] and less than 1 in data set [5].

Consider `C/C=C(\C)C(=O)OCCc1c(-c2ccccc2Cl)c2cc(Cl)ccc2[nH]c1=O`, for which the values for the IC50 in the data set with Hepatitis B virus [1] and with Hepatitis B virus [2] were 58 µM and 62 µM, respectively. The compound further came in with a cytotoxic concentration (CC50) in data set [3] of 350 µM. Also, the “Selectivity Index” value amounted to 6.1 in data set [4] and 5.6 in data set [5].

`C=CCn1c(=O)c(CCO)c(-c2ccccc2Cl)c2cc(Cl)ccc21`: the IC50 was 10 µM in the data set on Hepatitis B virus [1] and 12 µM in the data set on Hepatitis B virus [2]. In data set [3], half-maximal cytotoxicity (CC50) was put at 23 µM. Besides, the “Selectivity Index” value is recorded as 2.3 in data set [4] and 1.9 in data set [5].

As to `O=C(/C=C/c1cccnc1)OCCc1c(-c2ccccc2Cl)c2cc(Cl)ccc2[nH]c1=O`, the IC50 in the data set with Hepatitis B virus [1] was 34 µM; in the data set with Hepatitis B virus [2], 2200 µM. In data set [3], this compound returned a CC50 of 39 µM. In addition, the “Selectivity Index” value in data set [4] is given as 1.1; in data set [5], less than 1.

`O=C(COc1ccccc1)OCCc1c(-c2ccccc2Cl)c2cc(Cl)ccc2[nH]c1=O`: the IC50 was 56 µM in the data set with Hepatitis B virus [1] and greater than 81 µM in the data set with Hepatitis B virus [2]. The compound further registered a CC50 in data set [3] of 81 µM. In addition, the “Selectivity Index” value in data set [4] is recorded as 1.5; in data set [5], less than 1.

On to `O=c1c(CCO)c(-c2ccccc2Cl)c2cc(Cl)ccc2n1Cc1c(F)cccc1F`, for which the half-maximal inhibitory concentration (IC50) with Hepatitis B virus [1] is 87 µM; in the data set on Hepatitis B virus [2] it was greater than 2300 µM. The CC50 in data set [3] is greater than 2300 µM. The “Selectivity Index” value in data set [4] is reported as greater than 2.6.

With `Clc1ccc2nc3c(c(-c4ccccc4Cl)c2c1)CCS3`, the IC50 in the data set with Hepatitis B virus [1] and in the data set on Hepatitis B virus [2] was greater than 2400 µM each time. In data set [3], this compound showed a CC50 greater than 2400 µM.

For the compound `Clc1ccc2nc3c(c(-c4ccccc4Cl)c2c1)CCO3`, the half-maximal inhibitory concentration (IC50) in the data set on Hepatitis B virus [1] and in the data set with Hepatitis B virus [2] was greater than 280 µM each time. This compound registered a CC50 in data set [3] greater than 280 µM.

For the compound `CC12CCC(C(=O)OCCc3c(-c4ccccc4Cl)c4cc(Cl)ccc4[nH]c3=O)(OC1=O)C2(C)C` (stereo not drawn), the IC50 with Hepatitis B virus [1] is 1500 µM; in the data set with Hepatitis B virus [2], greater than 1800 µM. In data set [3], the CC50 was greater than 1800 µM. Further, the “Selectivity Index” value in data set [4] is listed as greater than 1.2.

The values above are taken from ChEMBL document CHEMBL1649405, “Structure-activity relationships study of 6-chloro-4-(2-chlorophenyl)-3-(2-hydroxyethyl) quinolin-2(1H)-one derivatives as novel non-nucleoside anti-hepatitis B virus agents” (Eur J Med Chem, 2011).
